Measured values: ChEMBL document CHEMBL4513216, “Probing the Open Global Health Chemical Diversity Library for Multistage-Active Starting Points for Next-Generation Antimalarials” (ACS Infect Dis, 2020)

Assay: Toxicity liver stage against HepG2, at 10uM
Format: cell-based
Parameters: test concentration 10 uM, cell line HepG2-A16-CD81EGFP
Settings: human, HepG2-A16-CD81EGFP cells; read-out: INHIBITION
In short: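 Uninfected HepG2-A16-CD81EGFP cells, 3 × 10^3 per well, 1536-well, plated on prespotted compound at 10 μM final, parasite-free screening media added to match infected plates; puromycin 10 μM positive, DMSO 0.5% negative; run in parallel with 48 h PbLuc assay at 37 °C, 5% CO2; viability by CellTiter-Glo luminescence, normalized to controls.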

CS(=O)(=O)c1ccc(CNC[C@H]2COCc3nc4cccnc4n32)cc1
cytotoxicity at 10 µM: -0.505%

CC(=O)N1N=C(c2ccncc2)OC1C(=O)N(C)CCc1ccccc1 (stereo not given)
cytotoxicity at 10 µM: 12.9%

O=C(NCC(Cc1cccc(F)c1)N1CCCC1=O)C1CCCC1 (stereo not given)
cytotoxicity at 10 µM: 1.39%

CN(C)CC(=O)N1CC[C@H]2OCC[C@@]2(COCC2CC2)C1
cytotoxicity at 10 µM: 0.165%

Cc1cccc(N2CC[C@H]3[C@H]2CCN3C(=O)c2cnn(C)c2)n1
cytotoxicity at 10 µM: 1.24%

COCCC(=O)N1CC[C@@H](N2CCN(C)CC2)[C@@H]1Cc1ccccc1
cytotoxicity at 10 µM: 7.7%

COCc1ncn2c1CN(S(=O)(=O)c1cccs1)CCC2
cytotoxicity at 10 µM: 6.82%

CCN1C(=O)C2(CCOCC2)c2cc(NC(=O)c3cnoc3C)ccc21
cytotoxicity at 10 µM: -2.54%

Cn1c(N)c2c(=O)n(C)c(-c3ccccc3)cc2c(C#N)c1=O
cytotoxicity at 10 µM: 1.57%

Cn1nc(CNC(=O)c2ccc(Cl)cc2)c2c1CCOC2
cytotoxicity at 10 µM: 5.86%

O=C1CC(c2cccc(O)c2)c2sc(C(=O)O)c(-c3ccccc3)c2N1 (stereo not given)
cytotoxicity at 10 µM: 6.33%

Cc1ccc(CNC(=O)c2ccc(F)cc2)o1
cytotoxicity at 10 µM: -3.35%

CCn1ccc(-c2cc(C(=O)O)n3ncc(Br)c3n2)n1
cytotoxicity at 10 µM: -4.81%

Cn1ncc(C(=O)N2CCOCC2)c1Cl
cytotoxicity at 10 µM: 8.93%

CN(C)C(=O)c1c[nH]nc1C1CCN(S(=O)(=O)c2cccc(Cl)c2)CC1
cytotoxicity at 10 µM: 1.22%

CCOC(=O)[C@H]1CNC[C@@H]1C(=O)OCC
cytotoxicity at 10 µM: 6.1%

Cc1cc(C2CCCN2C(=O)c2cnn(C)c2)on1 (stereo not given)
cytotoxicity at 10 µM: -1.85%

Cc1nnc2n1CC(CNCc1nc(-c3ccsc3)no1)CC2 (stereo not given)
cytotoxicity at 10 µM: -4.68%

CS(=O)(=O)NC(=O)c1ccn(-c2ccccc2Cl)n1
cytotoxicity at 10 µM: -4.27%

CC(C)C(C)(CNC(=O)OC(C)(C)C)NC(=O)c1cnccn1 (stereo not given)
cytotoxicity at 10 µM: -6.62%

CCOc1ccc(NC(=O)Cc2cc(C)[nH]n2)cc1CO
cytotoxicity at 10 µM: 0.335%

CC(C)c1cnc(CN2CCCS2(=O)=O)o1
cytotoxicity at 10 µM: 10.6%

Cc1cnn(Cc2ccc(NC(=O)N[C@@H]3C=C[C@H](CO)C3)cc2)c1
cytotoxicity at 10 µM: 7.76%

O=C(NCCNc1cnccn1)N1CCc2ccccc2C1
cytotoxicity at 10 µM: -2.73%

CCOc1ccc(CNC(=O)N2CCCC(CO)C2)cc1F (stereo not given)
cytotoxicity at 10 µM: 8.21%

O=c1[nH]nc(SCC2CCCCO2)n1C1CC1 (stereo not given)
cytotoxicity at 10 µM: 2.14%

CC(NCc1ccc(-c2ccc(Cl)cc2)o1)c1nnc2n1CCC2 (stereo not given)
cytotoxicity at 10 µM: -2.04%

Cc1nc(C2(NCC(=O)NCc3cccs3)CCCCC2)no1
cytotoxicity at 10 µM: 1.17%

Cc1ncc2c(n1)CN(Cc1nc3c(F)cccc3[nH]1)CC2
cytotoxicity at 10 µM: -4.74%

CCOc1cccc(COC(=O)c2scnc2C)n1
cytotoxicity at 10 µM: -0.966%

COC(=O)C(C)(C)C(C)(C)NC(=O)Nc1nnc(-c2ccccn2)s1
cytotoxicity at 10 µM: 9.15%

N#Cc1nccnc1N1CCC(Cc2ccccc2)C1 (stereo not given)
cytotoxicity at 10 µM: -8.68%

COC(=O)CN(C(=O)c1ccc(-n2ccnc2)cc1)C1CCCC1
cytotoxicity at 10 µM: -7.28%

Cc1nc(CNC(=O)NC(C)c2ccc3c(c2)OCCCO3)cs1 (stereo not given)
cytotoxicity at 10 µM: -0.535%

O=C(C1COc2ccccc2C1)N(CCO)Cc1ccccc1 (stereo not given)
cytotoxicity at 10 µM: 4.58%

NC(=O)Cn1ccc(NC(=O)C2(c3ccc(F)cc3)CC2)n1
cytotoxicity at 10 µM: -2.82%

NC(=O)C1CCN(C(=O)c2ccc(Sc3ccccn3)cc2)CC1
cytotoxicity at 10 µM: 9.48%

Cc1cc(C(=O)NCC2(C(N)=O)CCOCC2)nn1C(C)(C)C
cytotoxicity at 10 µM: -16.6%

Cc1ccc(-c2nnc(C(C)N3CCn4c(C)nnc4C3)o2)cc1 (stereo not given)
cytotoxicity at 10 µM: -7.33%

CC(C(=O)N1CCc2sccc2C1)N1CCCN(C2CC2)CC1 (stereo not given)
cytotoxicity at 10 µM: 3.86%

CCC(C)NC(=O)c1ccc(-c2ccco2)[nH]c1=O (stereo not given)
cytotoxicity at 10 µM: -5.05%

CCC(=O)N1CCCN(C(=O)c2cc(C)cc(Br)c2O)CC1
cytotoxicity at 10 µM: 7.12%

CC(C#N)CN(C)C(=O)c1cn(-c2ccc(Br)cc2)cn1 (stereo not given)
cytotoxicity at 10 µM: 13.6%

CCn1nc(C)c(S(=O)(=O)N(C)c2ccc(Cl)cn2)c1C
cytotoxicity at 10 µM: -2.13%

CC(=O)N(Cc1ncc(C)o1)C1CCN(Cc2cccc(C#N)c2)C1 (stereo not given)
cytotoxicity at 10 µM: 1.63%

O=c1oc(-c2cccs2)nn1CC(O)c1ccccc1 (stereo not given)
cytotoxicity at 10 µM: 21.3%

O=C(c1ccoc1)N1CCCn2nnc(COCC3CC3)c2C1
cytotoxicity at 10 µM: -68.5%

Cc1cc(C)nc(CN(C)c2nc(C3CCCC3)nc3c2cnn3C)c1
cytotoxicity at 10 µM: 12.4%

CSc1ccccc1NC(=O)CCC(=O)N(C)C1CCN(C)CC1
cytotoxicity at 10 µM: -2.91%

Cc1cnc(NC(C)Cc2cnccn2)nc1N(C)C (stereo not given)
cytotoxicity at 10 µM: 0.342%

CC(C)c1noc(C2CCCN2C(=O)Cc2cn3ccsc3n2)n1 (stereo not given)
cytotoxicity at 10 µM: 4.52%

Cn1c(-c2ccccc2Cl)nc2cc(C(=O)NC(CO)CO)cnc21
cytotoxicity at 10 µM: -10.8%

CNc1ncccc1C(=O)N1CCC2(CCN(C)C2)CC1
cytotoxicity at 10 µM: 0.521%

Cc1cc(C)n(CCC2CC(=O)Nc3cc4[nH]ncc4cc32)n1 (stereo not given)
cytotoxicity at 10 µM: -6.17%

COc1cccc(N2CCN(C(=O)CO)CC2=O)c1
cytotoxicity at 10 µM: 0.995%

CC(CN1CCC2(CC1)N=C(N(C)C)NC2=O)c1ccccc1 (stereo not given)
cytotoxicity at 10 µM: 2.92%

CNC(=O)c1nc(CN2CCOC(C(F)(F)F)C2)no1 (stereo not given)
cytotoxicity at 10 µM: -2.08%

Cc1cccc(C(C(=O)NCCCc2ccncc2)N(C)C)c1 (stereo not given)
cytotoxicity at 10 µM: -8.38%

CC(NC(=O)c1cc(=O)n(C)c(=O)n1C)c1ccccc1-n1cccn1 (stereo not given)
cytotoxicity at 10 µM: -9.47%

CSCCCN1C[C@H](NC(=O)c2ccc(CO)cc2)[C@@H](C2CC2)C1
cytotoxicity at 10 µM: -11.1%

CS(=O)(=O)N1CCc2[nH]nc(Cc3cccs3)c2C1
cytotoxicity at 10 µM: 1.44%

O=C(c1coc(CN2CCN(c3ccccc3F)CC2)n1)N1CC=CC1
cytotoxicity at 10 µM: -3.06%

O=C(NC1CC1)C1CN(Cc2ccc3c(c2)OCCO3)CCN1 (stereo not given)
cytotoxicity at 10 µM: -3.22%

O=C(c1cc(=O)n(-c2ccccc2)[nH]1)N1CCOCC(O)C1 (stereo not given)
cytotoxicity at 10 µM: -0.205%

CN(CCCc1nccn1C)C(=O)C1CCN(C(=O)C2CC2)CC1
cytotoxicity at 10 µM: -4.49%

CCOCCCNCc1cc(O)c2cc(C)ccc2n1
cytotoxicity at 10 µM: -11.1%

Cc1cc(N(C)Cc2ccsc2)n2nc(C)c(C)c2n1
cytotoxicity at 10 µM: 1.7%

COc1ccc(Cl)cc1NC(=O)CCC1CCCN(Cc2ncon2)C1 (stereo not given)
cytotoxicity at 10 µM: -4.18%

CC(C)Cc1nnc(SCC(=O)O)n1-c1ccc(F)cc1F
cytotoxicity at 10 µM: -6.13%

CCc1ccccc1OC1CN(CC2CCOC2)C1 (stereo not given)
cytotoxicity at 10 µM: -25.2%

Cc1ocnc1C(=O)N1CCN(C(=O)CC(C)C)[C@@H]2CS(=O)(=O)C[C@@H]21
cytotoxicity at 10 µM: 12.2%

O=C(c1scc2c1OCCO2)N1CCOC(Cc2ccc(F)cc2)C1 (stereo not given)
cytotoxicity at 10 µM: 1.73%

C=C(C)CNC(=O)C1CCCN(C2CCN(C(C)C)CC2)C1 (stereo not given)
cytotoxicity at 10 µM: -0.454%

CCC(C(=O)NC)N(c1cccc(C)c1)S(C)(=O)=O (stereo not given)
cytotoxicity at 10 µM: -11.8%

O=C1CN(c2ccc(CNC(=O)NCC3CCOC3)cc2)CCN1 (stereo not given)
cytotoxicity at 10 µM: -1.96%

CC(C)C(Sc1nccn1C1CC1)C(=O)NCc1cccnc1 (stereo not given)
cytotoxicity at 10 µM: -5.83%

CC(C)Cc1cc(NC(=O)c2ccccc2F)n(C)n1
cytotoxicity at 10 µM: -6.48%

c1ccc(Cc2noc(CN3CCc4c(ncn4C4CC4)C3)n2)cc1
cytotoxicity at 10 µM: 2.1%

CCOCCN1CCN(C(C)c2nc(C3CC3)no2)CC1 (stereo not given)
cytotoxicity at 10 µM: -4.51%

Cc1ccc(C(=O)Nc2cn[nH]c2)cc1F
cytotoxicity at 10 µM: -14.7%

O=C1CC(N(C(=O)c2ccc(F)c(C(F)(F)F)c2)C2CC2)C(=O)N1 (stereo not given)
cytotoxicity at 10 µM: -10.5%

Cc1nc(CN2CCCC(NCCOc3cccc(C#N)c3)C2)no1 (stereo not given)
cytotoxicity at 10 µM: -8.36%

NC(=O)C1CCN(C(=O)NCc2ccccc2-n2cccn2)C1 (stereo not given)
cytotoxicity at 10 µM: -18.4%

CC(NC(=O)N(C)CCCOc1ccccc1)c1nncn1C (stereo not given)
cytotoxicity at 10 µM: -5.4%

c1cnn(CC2CCCCN2Cc2nc(-c3ccsc3)no2)c1 (stereo not given)
cytotoxicity at 10 µM: -12.2%

CC(C)c1noc(C(C)N2CCN(Cc3nnc(C4CC4)o3)CC2)n1 (stereo not given)
cytotoxicity at 10 µM: -11.9%

CC(C)c1n[nH]c(C2CN(CCCS(C)(=O)=O)CCO2)n1 (stereo not given)
cytotoxicity at 10 µM: -11.9%

Cc1ccc(CNC(=O)NCCCO)cc1
cytotoxicity at 10 µM: -16.2%

COc1cc(C(=O)N2CCC(c3n[nH]c(C)n3)CC2)cc(OC)c1C
cytotoxicity at 10 µM: -10.9%

Cc1cc(C)n(CC2CN(CC(=O)NC3CCCC3)CCO2)n1 (stereo not given)
cytotoxicity at 10 µM: -4.41%

Cc1noc(C)c1CN(C)CCC(=O)N1CCc2sccc2C1
cytotoxicity at 10 µM: 0.265%

COc1ccc(OCCNCCn2cccn2)cc1
cytotoxicity at 10 µM: 2.05%

CCN(CC)Cc1nc2c(o1)CN(C(=O)c1ccc3[nH]ccc3c1)C2
cytotoxicity at 10 µM: 7.07%

c1csc(CN2CC3(CCN(Cc4ccsc4)C3)C2)n1
cytotoxicity at 10 µM: -2.65%

COc1ccc(CN2CCO[C@H]3[C@H](OCCN4CCCC4)CC[C@@H]32)cc1
cytotoxicity at 10 µM: 0.471%

O=C1COC2(CCN(Cc3ccoc3)CC2)CN1CCn1cccn1
cytotoxicity at 10 µM: 6.95%

CNC(=O)[C@H]1C[C@@H]2CN(S(=O)(=O)c3ccc(C)c(F)c3)C[C@@H]2N1C
cytotoxicity at 10 µM: -3.03%

Cn1cc(C[C@H]2[C@H](N3CCOCC3)CCN2C2CCOCC2)cn1
cytotoxicity at 10 µM: 5.13%

COc1ccc(CN2CCn3cc(CN4CCCCC4)nc3C2)cc1
cytotoxicity at 10 µM: 4.7%

Cc1n[nH]cc1CNC(C)c1cccc(N2CCCC2=O)c1 (stereo not given)
cytotoxicity at 10 µM: 6.05%

Cc1ccc(CN2CC(C(=O)NC(C)C)C3(CCOCC3)C2)s1 (stereo not given)
cytotoxicity at 10 µM: 1.12%

c1coc(CN2CCC3(CC2)COCCN(CCN2CCCC2)C3)c1
cytotoxicity at 10 µM: -7.82%

Cc1ccsc1CN1C[C@@H]2CN(Cc3cccnc3)CCO[C@@H]2C1
cytotoxicity at 10 µM: 8%

Cc1noc([C@H]2C[C@H]3OCC[C@H]3N(Cc3scnc3C)C2)n1
cytotoxicity at 10 µM: -73.4%

O=C(c1cccs1)N1CCOCC2(C1)CN(c1cccnc1)C(=O)CO2 (stereo not given)
cytotoxicity at 10 µM: 3.36%

COc1ccccc1CN1C[C@@H]2CN(C(C)=O)CCO[C@@H]2C1
cytotoxicity at 10 µM: -102%

Cc1noc(C)c1CN1CCO[C@H]2CN(Cc3nccn3C)C[C@H]21
cytotoxicity at 10 µM: 2.64%

Cc1ncccc1NC(=O)[C@@H]1CC[C@@H]2[C@@H](CCN2Cc2cnn(C)c2)O1
cytotoxicity at 10 µM: -0.335%

CNC(=O)[C@@H]1CC[C@@H]2[C@@H](CCN2Cc2ccccc2F)O1
cytotoxicity at 10 µM: 8.1%

O=C(c1ccccc1)N1C[C@H]2CC[C@@H](C1)N(C(=O)CN1CCOCC1)C2
cytotoxicity at 10 µM: 9.23%
